# Entries after “also recorded” stand apart in the source; their conditions may differ.
# Assays:
# [1] = test system: patients with advanced solid tumors; experiment: Phase I first-in-human study, safety and antitumor activity; assay type: in vivo
# Summary of the method: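 Patients with advanced solid tumours. Without run-in, patients got 5, 7.5, 10, 15, 20, 22.5 or 30 mg continuous q.d.; 30 or 45 mg intermittent q.d. (4 days on/3 off); or 5 mg continuous b.i.d. Adverse events were graded by CTCAE v4.03.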
# Population PK modeling = assay type: in vivo, human; conditions: patients, 5-45 mg oral
# Summary of the method: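 Pooled 1098 plasma concentrations from 66 patients across 10 oral regimens, measured by LC-MS/MS (LLOQ 1.0 ng/ml). Serial sampling to 24 h on C1D1 and C1D15, plus predose troughs. Two-compartment model with first-order absorption, lag time and linear clearance, fitted in log domain by FOCE in NONMEM. Log-normal interindividual variability on Ka, CL, Vc, CLd, Vp and Tlag; baseline covariates screened.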
# [2] = test system: skin AXIN2 mRNA expression; experiment: Exposure-response analysis for biomarker; assay type: in vivo; conditions: Homo sapiens, read-out: WNT974 concentration resulting in 50% Emax (EC50), skin AXIN2 reduction, estimated mean (90% prediction interval)
# [3] = Simulated steady-state PK from the PopPK model; assay type: in vivo, human
# Summary of the method: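 Steady-state C1D15 plasma profiles simulated from the final population PK model in 200–500 hypothetical patients per continuous once-daily dosing scenario. Cmin, Cmax and AUC24h derived from the simulated profiles.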
# [4] = cited from earlier work
# CYP3A4 = conditions: cited from earlier work
# CYP3A = conditions: in vitro; cited from earlier work
# [5] = test system: xenograft and Wnt ligand-driven mouse tumor models; conditions: cited from earlier work
# [6] = cited from earlier work; remark: listed apart in the source
# [7] = test system: patients with advanced solid tumors; conditions: cited from earlier work
# Porcupine = conditions: read-out: in vitro cellular IC50 for Porcupine; cited from earlier work
smiles,measurement,setting,value
Cc1cc(-c2ncc(CC(=O)Nc3ccc(-c4cnccn4)cn3)cc2C)ccn1 [WNT974],maximum tolerated dose (MTD),"[1]; dose-escalation part, 5-45 mg",not established
same,antitumor activity in patients,[1]; dose-escalation study,limited antitumor activity
same,"Absorption lag time (Tlag), population estimate (%RSE)",Population PK modeling,0.412 (3.2) h
same,"Apparent central clearance (CL/F), population estimate (%RSE)",Population PK modeling,20.7 (3.9) L/h
same,"Central volume of distribution (Vc), population estimate (%RSE)",Population PK modeling,138 (2.0) L
same,"Distribution clearance (CLd), population estimate (%RSE)",Population PK modeling,7.11 (9.4) L/h
same,"Peripheral volume of distribution (Vp), population estimate (%RSE)",Population PK modeling,260 (9.4) L
same,"Absorption rate constant (Ka), population estimate (%RSE)",Population PK modeling; 66 patients,1.60 (17.0) 1/h
same,EC50,[2],0.45 ng/mL
same,"Predicted steady-state AUC24h, mean (90% confidence interval)",[3]; 5 mg q.d.,233 (133–445) ng h/ml
same,"Predicted steady-state Cmax, mean (90% confidence interval)",[3]; 5 mg q.d.,28.1 (13.7–59.1) ng/ml
same,"Predicted steady-state Cmin, mean (90% confidence interval)",[3]; 5 mg q.d.,2.83 (0.835–8.02) ng/ml
same,"Predicted steady-state AUC24h, mean (90% confidence interval)",[3]; 10 mg q.d.,468 (254–880) ng h/ml
same,"Predicted steady-state Cmax, mean (90% confidence interval)",[3]; 10 mg q.d.,55.7 (26.1–109) ng/ml
same,"Predicted steady-state Cmin, mean (90% confidence interval)",[3]; 10 mg q.d.,5.78 (1.66–16.3) ng/ml
same,"Predicted steady-state AUC24h, mean (90% confidence interval)",[3]; 15 mg q.d.,699 (394–1294) ng h/ml
same,"Predicted steady-state Cmax, mean (90% confidence interval)",[3]; 15 mg q.d.,80.6 (41.7–166) ng/ml
same,"Predicted steady-state Cmin, mean (90% confidence interval)",[3]; 15 mg q.d.,8.21 (2.60–24.3) ng/ml
same,elimination half-life (t1/2),"[4]; all the animal species (mouse, rat, dog)",36 to 132 min
same,oral bioavailability,"[4]; mouse, rat, and dog",60–100%
same,metabolism,CYP3A4,"extensively metabolized, primarily by CYP3A4"
same,CYP3A inhibition,CYP3A,moderate reversible inhibitor
same,antitumor activity,[5]; preclinical tumor models,exhibited antitumor activity; also recorded: potent antitumor activity
same,AXIN2 mRNA expression in tumors,[5]; xenograft and Wnt ligand-driven mouse tumor models,reduction of AXIN2 mRNA expression in tumors
same,mean unbound Cmin,"[6]; C1D15, continuous q.d. dose of 5-30 mg",1.1 to 7.6 nM
same,dose proportionality of exposure,[6]; dose range 5-45 mg,dose proportional
same,mean t1/2,"[6]; patients, oral administration",5 to 8 h
same,median Tmax,"[6]; patients, oral administration",1 to 3 h
same,patients with dysgeusia (most common adverse event),[7]; FIH study,~ 50 % of patients
same,best response: patients with stable disease,[7]; dose-expansion part of the single-agent study,16 % of patients
same,IC50,Porcupine,0.4 nM

# From article PMC9283749 (Clinical and Translational Science, 2022)
